Reference: ChEMBL document CHEMBL1250492, “Development of isoniazid-NAD truncated adducts embedding a lipophilic fragment as potential bi-substrate InhA inhibitors and antimycobacterial agents” (Eur J Med Chem, 2010)
pIC50: −log10 of the molar value. Several values for one entry are separate records, joined by “and”; a condition that tells them apart may be missing. Identical values can stand only once.

Tests used:
[1] = molecular target: T1, Enoyl-[acyl-carrier-protein] reductase [NADH] (Mycobacterium tuberculosis) (UniProt P9WGR1); test: Inhibition of Mycobacterium tuberculosis InhA expressed in Escherichia coli at 100 uM after 5 mins
T1 sequence (whole entry): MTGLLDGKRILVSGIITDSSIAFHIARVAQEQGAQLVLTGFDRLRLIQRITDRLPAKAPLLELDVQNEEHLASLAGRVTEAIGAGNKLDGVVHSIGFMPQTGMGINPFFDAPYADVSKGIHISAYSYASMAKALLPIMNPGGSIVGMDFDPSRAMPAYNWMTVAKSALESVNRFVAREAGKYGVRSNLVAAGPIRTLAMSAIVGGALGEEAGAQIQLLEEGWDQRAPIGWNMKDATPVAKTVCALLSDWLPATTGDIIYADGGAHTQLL
Procedure, shortened: (§1)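 Recombinant M. tuberculosis InhA, E. coli-expressed and purified, at 70 nM. Pre-incubated with compound for 5 min or 2 h in 30 mM PIPES, 150 mM NaCl, pH 6.8, 25 °C, with 0.5% final DMSO. The reaction was started with trans-2-decenoyl-CoA plus NADH and followed by NADH oxidation at 340 nm, 25 °C. Initial rates were compared with a ligand-free control, giving % inhibition. Run in triplicate.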

[2] = tested on: Mycolicibacterium smegmatis; test: Antimycobacterial activity against Mycobacterium smegmatis after 24 hrs by MTT assay; assay type: functional, organism-based
Procedure, shortened: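 MTT (1 mg/ml solution) was then added for a further 24 h, followed by DMF:20% SDS (1:2) solubilization and A570 reading. MIC is the lowest concentration blocking visible growth, and IC50 was fitted by non-linear regression. DMSO stocks were at 100× the top concentration. Isoniazid served as positive control.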

[3] = tested on: Mycobacterium tuberculosis; test: Antimycobacterial activity against Mycobacterium tuberculosis after 24 hrs by MTT assay; assay type: functional, organism-based
Procedure, shortened: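 MTT was then added for a further 24 h, followed by DMF:20% SDS (1:2) solubilisation and A570 read-out. MIC was the lowest concentration stopping visible growth versus untreated bacilli. IC50 came from non-linear regression. DMSO stocks were at 100× the top concentration.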

[4] = molecular target: T1, Enoyl-[acyl-carrier-protein] reductase [NADH] (Mycobacterium tuberculosis); test: Inhibition of Mycobacterium tuberculosis InhA expressed in Escherichia coli at 20 uM after 5 mins; procedure, shortened: as §1
[5] = molecular target: T1, Enoyl-[acyl-carrier-protein] reductase [NADH] (Mycobacterium tuberculosis); test: Inhibition of Mycobacterium tuberculosis InhA expressed in Escherichia coli at 10 uM after 5 mins; procedure, shortened: as §1
[6] = molecular target: T1, Enoyl-[acyl-carrier-protein] reductase [NADH] (Mycobacterium tuberculosis); test: Inhibition of Mycobacterium tuberculosis InhA expressed in Escherichia coli at 20 uM after 2 hrs; procedure, shortened: as §1
[7] = molecular target: T1, Enoyl-[acyl-carrier-protein] reductase [NADH] (Mycobacterium tuberculosis); test: Inhibition of Mycobacterium tuberculosis InhA expressed in Escherichia coli at 1 uM after 5 mins
[8] = molecular target: T1, Enoyl-[acyl-carrier-protein] reductase [NADH] (Mycobacterium tuberculosis); test: Inhibition of Mycobacterium tuberculosis InhA expressed in Escherichia coli at 10 uM after 2 hrs; procedure, shortened: as §1
[9] = molecular target: T1, Enoyl-[acyl-carrier-protein] reductase [NADH] (Mycobacterium tuberculosis); test: Inhibition of Mycobacterium tuberculosis InhA expressed in Escherichia coli at 1 uM after 2 hrs
[10] = molecular target: T1, Enoyl-[acyl-carrier-protein] reductase [NADH] (Mycobacterium tuberculosis); test: Inhibition of Mycobacterium tuberculosis InhA expressed in Escherichia coli at 100 uM after 2 hrs; procedure, shortened: as §1
[11] = Mycolicibacterium smegmatis, 24 h

SMILES	inhibition [1]	pIC50 [2]	pIC50 [3]	pIC50 [2, 11]	also measured
CCCCCCCCc1cccc(C2(O)NC(=O)c3cnccc32)c1 (centres undefined)	9%	5.35 and 4.71	4.71		
CCCCCCCCCCCCOc1cccc(C2(O)NC(=O)c3c[n+](CC(=O)OCCCO)ccc32)c1 (centres undefined)	30%				
CCCCCCCCCCCCc1cccc(C2(O)NC(=O)c3c[n+](CC(=O)OCC)ccc32)c1 (centres undefined)	91%	5.49 and 5.01	4.41		inhibition [4]: 40%; inhibition [5]: 19%; inhibition [6]: 28%
O=C1NC(O)(c2cccc(O)c2)c2ccncc21 (centres undefined)	17%			3.52	
CCCCCCCCCCCCc1cccc(C(=O)C2C=CN(CC(=O)OCC)C=C2C(N)=O)c1 (centres undefined)		5.01	5.01	5.28	inhibition [5]: 25%
CCCCCCCCCCCCOc1cccc(C(=O)C2C=CN(CC(=O)OCC)C=C2C(N)=O)c1 (centres undefined)	6%				
CCCCCCCCCc1ccc(-c2cccc(C3(O)NC(=O)c4cnccc43)c2)cc1 (centres undefined)	17%			2.74	
NNC(=O)c1ccncc1 [ISONIAZID]		5.11 and 4.41	> 6.52		
NC(=O)C1=CN([C@@H]2O[C@H](COP(=O)(O)OP(=O)(O)OC[C@H]3O[C@@H](n4cnc5c(N)ncnc54)[C@H](O)[C@@H]3O)[C@@H](O)[C@H]2O)C=C[C@@H]1C(=O)c1ccncc1					inhibition [5]: 92%; inhibition [7]: 67%; inhibition [8]: 97%; inhibition [9]: 87%
CCCCCCCCCCCCOc1cccc(C(=O)C2C=CN(CC(=O)OCCCO)C=C2C(N)=O)c1 (centres undefined)	3%				
O=C1NC(O)(c2cccc(Br)c2)c2ccncc21 (centres undefined)	20%			< 2.30	
CCCCCCCCCCCCOc1cccc(C2(O)NC(=O)c3c[n+](CC(=O)OCC)ccc32)c1 (centres undefined)	35%				
C=CCOc1cccc(C2(O)NC(=O)c3cnccc32)c1 (centres undefined)	23%			2.89	
CCCCCCCCCCCCOc1cccc(C2(O)NC(=O)c3cnccc32)c1 (centres undefined)	41%	4.17 and 3.81	3.81		inhibition [10]: 80%
CCCCCCCCCCCCc1cccc(C2(O)NC(=O)c3cnccc32)c1 (centres undefined)	4%	4.11	5.01	4.33	
